Assays:
[1] = species: Rattus norvegicus; assay: Delta BP refers to difference in systolic blood pressure of SH rats; assay type: functional, Artery
Method in brief: (§1)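 Male spontaneously hypertensive rats (Wistar–Okamoto, 250–300 g, 12–16 weeks), conscious. Dosed orally once daily for 5 days in 0.9% NaCl or 0.5% carboxymethylcellulose (10 mL/kg); vehicle control group. Rats warmed at 37–38 °C for 10 min, then systolic pressure taken by tail-cuff (piezoelectric pulse detection). ΔBP = pre-first-dose minus 2 h after fifth dose; mean ± SEM, six animals.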

[2] = tested on: Felis catus; assay: Dose estimated to produce 25 mm Hg fall in mean systemic blood pressure of anesthetized cat at 10 min after administration; assay type: functional
[3] = tested on: Rattus norvegicus; assay: Difference in systolic blood pressure of SH rats observed prior to the first application and 2 hr after the fifth application at the oral dose of 25 mg/kg was expressed as Delta BP; assay type: functional, Artery; method in brief: as §1
[4] = species: Rattus norvegicus; assay: Evaluated for antihypertensive activity in hypertensive(SH) rat
[5] = tested on: Felis catus; assay: Dose estimated to produce a fall in mean blood pressure of anesthetized cat at 10 min after administration; assay type: functional
Method in brief: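 Cats (2.5–4.0 kg, either sex), ether induction, chloralose 70 mg/kg iv maintenance. Compound in distilled water or propylene glycol given via femoral vein at 0.01–10 mg/kg. Fall in mean arterial pressure read 10 min post-dose; ED25 (dose for 25 mmHg fall) calculated from log dose–response curve.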

[6] = tested on: Felis catus; assay: Percent hypotension was determined in cats after administering 25 ug/kg intravenously; assay type: functional
Method in brief: (§2)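 Cats (2.5–4.0 kg, either sex) under ether, maintained on chloralose 70 mg/kg iv. Dosing by femoral vein catheter at 10, 25 or 50 µg/kg. Records initial BP, peak fall in mean arterial pressure, percent hypotension and response duration. Mean ± SEM, five experiments per dose.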

[7] = tested on: Felis catus; assay: Duration for hypotensive action in cats after administering 10 ug/kg intravenously; assay type: functional; method in brief: as §2
[8] = tested on: Oryctolagus cuniculus; assay: Duration for hypotensive action in rabbits after administering 25 ug/kg intravenously; assay type: functional
Method in brief: (§3)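 Anesthetized rabbits. Dosing by femoral vein catheter at 10, 25 or 50 µg/kg. Records initial BP, maximal fall in mean arterial pressure, percent hypotension and duration of hypotension. Mean ± SEM, 6–7 experiments per dose.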

[9] = tested on: Felis catus; assay: Hypotensive activity of compound was evaluated by measuring initial blood pressure in cats after administering 50 ug/kg intravenously; assay type: functional; method in brief: as §2
[10] = tested on: Felis catus; assay: Hypotensive activity of compound was evaluated by measuring fall in blood pressure in cats after administering 25 ug/kg intravenously; assay type: functional; method in brief: as §2
[11] = tested on: Oryctolagus cuniculus; assay: Percent hypotension was determined in rabbits after administering 50 ug/kg intravenously; assay type: functional; method in brief: as §3
[12] = tested on: Felis catus; assay: Percent hypotension was determined in cats after administering 10 ug/kg intravenously; assay type: functional; method in brief: as §2
[13] = tested on: Canis familiaris; assay: Hypotensive activity of compound was evaluated by measuring fall in blood pressure in dogs after administering 25 ug/kg intravenously; assay type: functional, Canis lupus familiaris
Method in brief: (§4)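 Mongrel dogs (10–16 kg, either sex) anesthetized with pentobarbitone sodium 35 mg/kg iv. Dosing by femoral vein catheter at 25, 50 or 100 µg/kg. Records initial BP, maximal fall in mean arterial pressure, percent hypotension and duration. Mean ± SEM, 3–8 experiments per dose.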

[14] = tested on: Canis familiaris; assay: Duration for hypotensive action in dogs after administering 50 ug/kg intravenously; assay type: functional, Canis lupus familiaris; method in brief: as §4
[15] = tested on: Felis catus; assay: Blood pressure lowering activity in anesthetized cats after intravenous administration of […] of compound; assay type: functional
[16] = tested on: Felis catus; assay: Hypotensive activity of compound was evaluated by measuring fall in blood pressure in cats after administering 50 ug/kg intravenously; assay type: functional; method in brief: as §2
[17] = tested on: Canis familiaris; assay: Hypotensive activity of compound was evaluated by measuring initial blood pressure in dogs after administering 100 ug/kg intravenously; assay type: functional, Canis lupus familiaris; method in brief: as §4
[18] = tested on: Felis catus; assay: Duration for hypotensive action in cats after administering 25 ug/kg intravenously; assay type: functional; method in brief: as §2
[19] = tested on: Oryctolagus cuniculus; assay: Hypotensive activity of compound was evaluated by measuring fall in blood pressure in rabbits after administering 25 ug/kg intravenously; assay type: functional; method in brief: as §3
[20] = tested on: Felis catus; assay: Hypotensive activity of compound was evaluated by measuring fall in blood pressure in cats after administering 10 ug/kg intravenously; assay type: functional; method in brief: as §2
[21] = tested on: Canis familiaris; assay: Percent hypotension was determined in dogs after administering 100 ug/kg intravenously; assay type: functional, Canis lupus familiaris; method in brief: as §4
[22] = tested on: Oryctolagus cuniculus; assay: Hypotensive activity of compound was evaluated by measuring initial blood pressure in rabbits after administering 10 ug/kg intravenously; assay type: functional; method in brief: as §3
[23] = tested on: Oryctolagus cuniculus; assay: Hypotensive activity of compound was evaluated by measuring initial blood pressure in rabbits after administering 50 ug/kg intravenously; assay type: functional; method in brief: as §3
[24] = tested on: Oryctolagus cuniculus; assay: Duration for hypotensive action in rabbits after administering 50 ug/kg intravenously; assay type: functional; method in brief: as §3
[25] = tested on: Oryctolagus cuniculus; assay: Hypotensive activity of compound was evaluated by measuring fall in blood pressure in rabbits after administering 50 ug/kg intravenously; assay type: functional; method in brief: as §3
[26] = tested on: Canis familiaris; assay: Hypotensive activity of compound was evaluated by measuring fall in blood pressure in dogs after administering 50 ug/kg intravenously; assay type: functional, Canis lupus familiaris; method in brief: as §4
[27] = tested on: Felis catus; assay: Percent hypotension was determined in cats after administering 50 ug/kg intravenously; assay type: functional; method in brief: as §2
[28] = tested on: Felis catus; assay: Duration for hypotensive action in cats after administering 50 ug/kg intravenously; assay type: functional; method in brief: as §2
[29] = tested on: Rattus norvegicus; assay: Difference in systolic blood pressure of SH rats observed prior to the first application and 2 hr after the fifth application at the oral dose of 5 mg/kg was expressed as Delta BP; assay type: functional, Artery; method in brief: as §1
[30] = tested on: Oryctolagus cuniculus; assay: Hypotensive activity of compound was evaluated by measuring initial blood pressure in rabbits after administering 25 ug/kg intravenously; assay type: functional; method in brief: as §3
[31] = tested on: Felis catus; assay: Hypotensive activity of compound was evaluated by measuring initial blood pressure in cats after administering 25 ug/kg intravenously; assay type: functional; method in brief: as §2
[32] = tested on: Canis familiaris; assay: Duration for hypotensive action in dogs after administering 100 ug/kg intravenously; assay type: functional, Canis lupus familiaris; method in brief: as §4
[33] = tested on: Canis familiaris; assay: Percent hypotension was determined in dogs after administering 50 ug/kg intravenously; assay type: functional, Canis lupus familiaris; method in brief: as §4
[34] = tested on: Oryctolagus cuniculus; assay: Duration for hypotensive action in rabbits after administering 10 ug/kg intravenously; assay type: functional; method in brief: as §3
[35] = tested on: Felis catus; assay: Hypotensive activity of compound was evaluated by measuring initial blood pressure in cats after administering 10 ug/kg intravenously; assay type: functional; method in brief: as §2
[36] = Compound was tested for toxicity in mice after intraperitoneal administration; assay type: organism-based; conditions: mouse, in vivo, ip
Method in brief: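 Mice (18–22 g), either sex. Compound dissolved in distilled water or suspended in 0.5% (carboxymethyl)cellulose and given ip at 10, 30, 100, 300 and 1000 mg/kg, 1 mL/100 g body weight. Animals observed for 48 h; approximate LD50 calculated by the Campbell and Richter method.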

[37] = tested on: Canis familiaris; assay: Duration for hypotensive action in dogs after administering 25 ug/kg intravenously; assay type: functional, Canis lupus familiaris; method in brief: as §4
[38] = tested on: Canis familiaris; assay: Hypotensive activity of compound was evaluated by measuring initial blood pressure in dogs after administering 25 ug/kg intravenously; assay type: functional, Canis lupus familiaris; method in brief: as §4
[39] = tested on: Canis familiaris; assay: Hypotensive activity of compound was evaluated by measuring initial blood pressure in dogs after administering 50 ug/kg intravenously; assay type: functional, Canis lupus familiaris; method in brief: as §4
[40] = tested on: Oryctolagus cuniculus; assay: Percent hypotension was determined in rabbits after administering 10 ug/kg intravenously; assay type: functional; method in brief: as §3
[41] = tested on: Canis familiaris; assay: Hypotensive activity of compound was evaluated by measuring fall in blood pressure in dogs after administering 100 ug/kg intravenously; assay type: functional, Canis lupus familiaris; method in brief: as §4
[42] = tested on: Canis familiaris; assay: Percent hypotension was determined in dogs after administering 25 ug/kg intravenously; assay type: functional, Canis lupus familiaris; method in brief: as §4
[43] = tested on: Oryctolagus cuniculus; assay: Percent hypotension was determined in rabbits after administering 25 ug/kg intravenously; assay type: functional; method in brief: as §3
[44] = tested on: Oryctolagus cuniculus; assay: Hypotensive activity of compound was evaluated by measuring fall in blood pressure in rabbits after administering 10 ug/kg intravenously; assay type: functional; method in brief: as §3

COc1cc2c(cc1OC)-c1cc(N(C)c3c(F)cccc3F)nc(=O)n1CC2
Delta blood pressure [1]: 0 mmHg | ED25 [2]: 6 mg/kg | Delta blood pressure [3]: 0 mmHg | Antihypertensive activity [4]: 10 mg/kg | ED25 [5]: 0.03 mg/kg

COc1cc2c(cc1OC)-c1c/c(=N\c3c(C)cc(C)cc3C)n(C)c(=O)n1CC2.Cl [TREQUINSIN HYDROCHLORIDE]
Hypotension [6]: 23.4% | Duration [7]: 16 min | Duration [8]: 57.8 min | BP [9]: 125 mmHg | BP [10]: 25.8 mmHg | Hypotension [11]: 28.5% | Hypotension [12]: 16.8% | BP [13]: 37.5 mmHg | Duration [14]: 98.3 min | ED25 [15]: 0.025 mg/kg | BP [16]: 34.2 mmHg | BP [17]: 168.3 mmHg | Duration [18]: 45 min | BP [19]: 26.4 mmHg | BP [20]: 17 mmHg | ED25 [2]: 0.025 mg/kg | Hypotension [21]: 33.7% | BP [22]: 93.8 mmHg | BP [23]: 84.2 mmHg | Duration [24]: 70 min | BP [25]: 24.2 mmHg | BP [26]: 40.8 mmHg | Hypotension [27]: 28.6% | Duration [28]: 82.5 min | Delta blood pressure [29]: -41 mmHg | BP [30]: 89.6 mmHg | BP [31]: 116 mmHg | Duration [32]: 140 min | Hypotension [33]: 25.4% | Duration [34]: 20.7 min | BP [35]: 110 mmHg | LD50 [36]: 150 mg/kg | Duration [37]: 50 min | BP [38]: 168.8 mmHg | BP [39]: 163.3 mmHg | Hypotension [40]: 18.6% | BP [41]: 56.1 mmHg | Hypotension [42]: 22.9% | Hypotension [43]: 29.9% | BP [44]: 17.4 mmHg
